The target in data set [1] is T1, Ribose-phosphate pyrophosphokinase 1 (Homo sapiens) (UniProt P60891).
T1 sequence (whole entry): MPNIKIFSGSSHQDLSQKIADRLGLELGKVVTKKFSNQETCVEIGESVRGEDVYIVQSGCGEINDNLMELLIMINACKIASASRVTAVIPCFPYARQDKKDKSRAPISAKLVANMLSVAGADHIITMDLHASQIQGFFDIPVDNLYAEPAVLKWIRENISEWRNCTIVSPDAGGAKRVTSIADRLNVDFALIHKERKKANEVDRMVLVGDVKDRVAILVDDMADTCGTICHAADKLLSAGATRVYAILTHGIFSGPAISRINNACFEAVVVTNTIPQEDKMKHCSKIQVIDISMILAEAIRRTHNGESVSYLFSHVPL
The data set is described as follows: Binding affinity to PRPS1 (unknown origin).

In data set [2] the test system is Hepatitis C virus. The experiment in a line: Ratio of EC50 for antiviral activity against HCV infected in human Huh7.5.1 cells assessed as decrease in viral infection in presence of uridine to EC50 for antiviral activity against HCV infected in human Huh7.5.1 cells assessed as decrease in viral infection in absence of uridine. In kind it is functional, Hepacivirus hominis. The essentials: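 HCV antiviral EC50 in Huh7.5.1 cells was measured with 0.5 mM uridine supplemented, and compared with the EC50 obtained without uridine.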

Data set [3] concerns Hepatitis C virus. The experiment in a line: Antiviral activity against EGFP-fused HCV JFH-1 harboring K78E/E2-G451R/NS3-M260K/NS5A-T462I mutation infected in human Huh7.5.1 cells assessed as reduction in viral RNA level after 2 days in presence of sofosbuvir by qRT-PCR analysis. In kind it is functional, organism-based. Particulars: Hepacivirus hominis. The essentials: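 Huh7.5.1 cells at 1×10^4/well, grown overnight at 37 °C. HCVcc was mixed with serially diluted compound (top 30 or 6 μM), given alone or with the named drug, and added to the cells. Viral RNA was read by qRT-PCR after 2 days. EC50 is the concentration giving 50% RNA reduction.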

Data set [4] deals with Dengue virus. The experiment in a line: Antiviral activity against DENV infected in human Huh7.5.1 cells assessed as inhibition of viral replication measured after 3 days by qRT-PCR analysis. In kind it is functional, organism-based. Particulars: Huh-7.5.1, 72 h. The essentials:
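Huh7.5.1 cells were infected with DENV II or ZIKV at MOI 0.1 and treated with compound. Viral RNA was quantified by qRT-PCR after 3 days. EC50 is 50% reduction of RNA level.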
Background: Quantitative PCR measures a nucleic acid by following its amplification.

Data set [5] relates to Enterovirus A71. The experiment in a line: Antiviral activity against EV71 infected in human RD cells measured at 24 hrs post-infection by luciferase reporter gene assay. It is filed as functional, organism-based. Particulars: Enterovirus A. Put shortly:
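RD cells at 1×10^4/well, cultured overnight, were infected with EV71(FY)-Luc at MOI 1 and treated with compound immediately afterwards. Luminescence read-out; EC50 is 50% signal reduction.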
In general terms: In a reporter assay the amount or activity of a reporter protein is the signal.

For data set [6], the system named is Hepatitis C virus. The data set is described as follows: Antiviral activity against EGFP-fused HCV JFH-1 harboring K78E/E2-G451R/NS3-M260K/NS5A-T462I mutation infected in human Huh7.5.1 cells assessed as combination index after 2 days in presence of ribavirin by qRT-PCR analysis. In kind it is functional, Hepacivirus hominis. The essentials: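 In HCVcc-infected Huh7.5.1 cells (1×10^4/well, overnight, 37 °C), compound was given at various concentrations alone or with the named approved antiviral. After 2 days HCV RNA was quantified by qRT-PCR to derive the combination index.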

A short description of data set [7]: Selectivity index, ratio of CC50 for HEK293T cells to EC50 for HIV pseudotyped virions infected in HEK293T cells. It is filed as toxicity, cell-based. Particulars: human, read-out: Ratio CC50/EC50. The essentials: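 HIV pseudovirus made from VSVG plus env-deficient pNL4-3.luc.R-E- in HEK293T cells and diluted to 0.2 ng p24/ml. Target HEK293T cells were given compound 15 min before infection and lysed 48 h post-infection. CC50 by 48 h WST-1 viability (OD450/OD630).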

The species named for data set [8] is Homo sapiens. The experiment in a line: Potency index, ratio of teriflunomide IC50 to test compound IC50 for C-terminal 6-His tagged recombinant human DHODH N-terminal domain delta29 mutant expressed in Escherichia coli BL21(DE3). Put shortly:
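DCIP assay: His6-Δ29 human DHODH at 10 nM final in 50 mM HEPES pH 7.7, 150 mM KCl, 0.1% Triton X-100, with 100 μM UQ0 and 120 μM DCIP, preincubated 5 min at RT. Reaction started with 500 μM dihydroorotate; A600 read every 30 s for 6 min.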

Data set [9] can be described thus: Cytotoxicity against human RD cells infected with EV71 assessed as decrease in cell viability after 48 hrs by WST1 assay. In kind it is cell-based. Put shortly: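 Cells seeded at 1 × 10^4 per well and cultured overnight at 37 °C, then incubated 48 h with serially diluted compounds. Viability read with WST-1 reagent as absorbance at OD450/OD630.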
The subject of data set [10] is Huh7.5.1. The data set is described as follows: Cytotoxicity against human Huh7.5.1 cells infected with DENV assessed as decrease in cell viability after 48 hrs by WST1 assay. Particulars: Huh-7.5.1, 48 h. It is filed as cell-based. The essentials:
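Cells at 1×10^4/well, cultured overnight at 37 °C, were incubated 48 h with serially diluted compound. Viability was read by WST-1 absorbance (OD450/OD630).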
A general note: Tetrazolium assays rely on reduction of a dye to a coloured formazan, in cell work by metabolically active cells.

The target of data set [11] is T2, Sialate O-acetylesterase (Homo sapiens) (UniProt Q9HAT2).
T2 sequence (whole entry): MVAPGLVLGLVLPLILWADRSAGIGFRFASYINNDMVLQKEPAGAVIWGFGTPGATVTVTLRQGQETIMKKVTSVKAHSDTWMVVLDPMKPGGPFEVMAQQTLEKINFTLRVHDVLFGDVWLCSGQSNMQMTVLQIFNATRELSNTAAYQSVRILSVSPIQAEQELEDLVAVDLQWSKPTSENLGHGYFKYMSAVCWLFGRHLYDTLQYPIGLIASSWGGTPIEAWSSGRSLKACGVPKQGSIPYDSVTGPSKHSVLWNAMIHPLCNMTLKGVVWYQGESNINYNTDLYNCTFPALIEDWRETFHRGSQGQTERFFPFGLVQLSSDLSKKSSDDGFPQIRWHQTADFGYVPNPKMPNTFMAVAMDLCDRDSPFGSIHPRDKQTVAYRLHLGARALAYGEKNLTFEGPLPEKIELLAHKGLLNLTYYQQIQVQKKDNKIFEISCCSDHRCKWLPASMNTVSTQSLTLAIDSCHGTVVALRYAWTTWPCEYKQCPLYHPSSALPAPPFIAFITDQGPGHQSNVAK
The data set is described as follows: Binding affinity to SIAE in human Huh7.5.1 cell lysate infected with HCV at 0.1 to 10 uM incubated for 1 hr followed by 10000 mJ/cm2 UV irradiation for 10 mins and subsequent addition of biotin-N3 measured after 1 hr by ABPP Gel-based by LC/MS/MS analysis. In kind it is subcellular. Put shortly: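 ABPP: Huh7.5.1 cells HCV-infected 2 days were lysed by sonication in PBS with protease inhibitors (~1.5 mg/ml protein). Photo-probe at 1.0–10.0 μM was UV-crosslinked (350 nm, 10000 mJ/cm2, 10 min), then clicked to biotin-N3 (CuSO4/TBTA/TCEP, 1 h RT). Proteins were precipitated, avidin pull-down, washed with SDS, urea, PBS; LC-MS/MS versus negative-probe, competitor and DMSO groups.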

One compound from ChEMBL document CHEMBL4334439, “Discovery, Optimization, and Target Identification of Novel Potent Broad-Spectrum Antiviral Inhibitors” (J Med Chem, 2019) can be followed below.

Calls of active or inactive are those of the source. The calls are words filed in the database; no cut-off is given here. Some results are limits rather than exact numbers.

Consider `CCN(CC)c1ccc(Oc2ccc(-c3[nH]c4cccc(F)c4c(=O)c3C)cc2F)cc1`, for which the result in data set [1] was inactive. The “Ratio EC50” value in data set [2] was 200. Besides, the Activity result in data set [3] is “Dose-dependent effect”. The EC50 was 7 nM in [4], 4 nM in data set [5] and above 2500 nM in [10]. For the same compound, the CI in [6] is above 50. Moreover, in data set [7], the selectivity ratio was above 96. Moreover, the Ratio IC50 in data set [8] is 4. The CC50 at 48 h in data set [9] was above 2500 nM. Also, the outcome in data set [11] was Active.

For orientation: EC50 means the concentration that produces a half-maximal response. As usually defined, the CC50 is the concentration giving 50% cytotoxicity.
